In ChEMBL document CHEMBL1122209, “Synthesis of N-[[(substituted-phenyl)carbonyl]amino]-1,2,3,6-tetrahydropyridines with analgesic and hyperglycemic activity” (J Med Chem, 1982) one finds Change and inhibition in vivo data, which are given here for 26 compounds.

SMILES strings stand for the structures.

Experiment [1] concerns Rattus norvegicus. Nature of the experiment: Percentage change in blood glucose concentration in male Wistar rats after 4 hr post treatment at a dose of 100 mg/Kg po. Format: functional. The procedure, abridged: (§1)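 Groups of four male Wistar rats (230-260 g), fasted overnight. Test agent was suspended in 1% tragacanth in distilled water and given orally. Tail capillary blood was drawn at 0, 2 and 4 h. Serum glucose was determined spectrophotometrically from enzymatically produced NADH₂ (Barthelma-Czok procedure). Results are the mean of four animals; a positive value means hyperglycemic, a negative value hypoglycemic.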

The subject of experiment [2] is Mus musculus. Nature of the experiment: Analgesic activity was measured by phenylquinone writhing test in male Swiss albino mice at a dose of 0.004 mg/Kg, sc. Format: functional. A digest of the protocol:
(§2)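 Groups of five male Swiss albino mice (18-22 g). Test agent was suspended in physiological saline with Tween 80 by ultrasonic mixing and given sc. After 30 min, 0.03% phenyl-p-benzoquinone was given ip at 0.1 mL/10 g body weight. Total writhes were counted and compared with a vehicle-treated control group: % change = 100 − (treated writhes/control writhes × 100).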
A general note: In writhing tests, fewer writhes than in controls are read as antinociception.

Experiment [3] has as its system Rattus norvegicus. Nature of the experiment: Percentage change in blood glucose concentration in male Wistar rats after 2 hr post treatment at a dose of 100 mg/Kg po. The experiment is classed as functional. A digest of the protocol:
as §1

The test system of experiment [4] is Rattus norvegicus. Nature of the experiment: Percentage change in blood glucose concentration in male Wistar rats after 2 hr post treatment at a dose of 100 mg/Kg po; Hypoglycemic. The experiment is classed as functional. A digest of the protocol:
as §1

The test system of experiment [5] is Rattus norvegicus. Nature of the experiment: Percentage change in blood glucose concentration in male Wistar rats after 4 hr post treatment at a dose of 100 mg/Kg po; Hypoglycemic. The experiment is classed as functional. A digest of the protocol: as §1
The test system of experiment [6] is Rattus norvegicus. Nature of the experiment: Percentage change in blood glucose concentration in male Wistar rats after 2 hr post treatment at a dose of 30 mg/Kg po; Hyperglycemic. The experiment is classed as functional. A digest of the protocol:
as §1

Experiment [7] deals with Mus musculus. Briefly: Analgesic activity was measured by phenylquinone writhing test in male Swiss albino mice at a dose of 0.004 mg/Kg, sc. Format: functional. A digest of the protocol:
as §2

Experiment [8] deals with Rattus norvegicus. Nature of the experiment: Percentage change in blood glucose concentration in male Wistar rats after 2 hr post treatment at a dose of 100 mg/Kg po; Hyperglycemic. The experiment is classed as functional. The procedure, abridged:
as §1

For experiment [9], the system named is Rattus norvegicus. Briefly: Percentage change in blood glucose concentration in male Wistar rats after 4 hr post treatment at a dose of 100 mg/Kg po; Hyperglycemic. Format: functional. A digest of the protocol:
as §1

Experiment [10] has as its system Mus musculus. Nature of the experiment: Analgesic activity was measured by phenylquinone writhing test in male Swiss albino mice at a dose of 0.038 mg/Kg, sc. As to conditions: read-out: Inhibition.
The subject of experiment [11] is Mus musculus. Briefly: Analgesic activity was measured by phenylquinone writhing test in male Swiss albino mice at a dose of 3.1 mg/Kg, sc. As to conditions: read-out: Inhibition.
Experiment [12] has as its system Rattus norvegicus. Nature of the experiment: Percentage change in blood glucose concentration in male Wistar rats after 4 hr post treatment at a dose of 30 mg/Kg po; Hyperglycemic. Format: functional. A digest of the protocol:
as §1

For experiment [13], the system named is Mus musculus. Briefly: Analgesic activity was measured by phenylquinone writhing test in male Swiss albino mice at a dose of 50 mg/Kg, sc. Format: functional. The procedure, abridged:
as §2

The subject of experiment [14] is Rattus norvegicus. Nature of the experiment: Antiinflammatory activity was measured by carrageenan-induced paw edema test in female Sprague-Dawley rats at dose of 12 mg/Kg sc after 5 hr.
Experiment [15] deals with Rattus norvegicus. Briefly: Antiinflammatory activity was measured by carrageenan-induced paw edema test in female Sprague-Dawley rats at dose of 12 mg/Kg sc after 3h. (Carrageenan injected into the paw causes an acute inflammation.)

Consider `O=C(NN1CC=CCC1)c1ccccc1`, for which the Change was found to be 50% in the experiment with Rattus norvegicus [1] and 78% in the experiment with Rattus norvegicus [3]. This compound also showed an inhibition in vivo at 0.004 mg/kg in the experiment with Mus musculus [2] of 73.6%.
Turning to `O=C(NN1CC=CCC1)c1cc(Cl)cc(Cl)c1`, the values for the Change in the experiment with Rattus norvegicus [1] and in the experiment with Rattus norvegicus [3] were 18.5% and 3.8%, respectively. In the experiment with Mus musculus [2], this compound registered an inhibition in vivo at 0.004 mg/kg of 69.6%.
In the same order, the values of `O=C(NN1CC=CCC1)c1ccc(C(F)(F)F)cc1` are 37.3%, 43.3% and 46.4%.
The matching figures for `O=C(NN1CC=CCC1)c1ccccc1Cl`: 21.4%, 16.9% and 52%.
Turning to `Cc1ccccc1C(=O)NN1CC=CCC1`, the Change was -2.8% with Rattus norvegicus [4] and -6.3% in the experiment on Rattus norvegicus [5]. Further, the inhibition in vivo at 0.004 mg/kg with Mus musculus [2] amounted to 72%.
With `O=C(NN1CC=CCC1)c1ccccc1F`, the Change in the experiment with Rattus norvegicus [1] is on record as 127%; in the experiment with Rattus norvegicus [6], 50%; in the experiment on Rattus norvegicus [3], 213%. This compound registered an inhibition in vivo at 0.004 mg/kg in the experiment with Mus musculus [2] of 64.8%.
Take `O=C(NN1CC=CCC1)c1ccc(Cl)cc1`: the figures for the Change with Rattus norvegicus [1] and in the experiment on Rattus norvegicus [3] were 26% and 109%, respectively. Moreover, in the experiment with Mus musculus [2], the inhibition in vivo at 0.004 mg/kg was 61.6%.
With `O=C(NN1CC=CCC1)c1ccc(Cl)cc1Cl`, the results for the Change with Rattus norvegicus [4] and with Rattus norvegicus [1] were -6.5% and 1.3%, respectively. Also, in the experiment on Mus musculus [2], the inhibition in vivo at 0.004 mg/kg is 57.2%.
As for `COc1cccc(C(=O)NN2CC=CCC2)c1`, the Change with Rattus norvegicus [1] amounted to 72.8%; in the experiment with Rattus norvegicus [3], 113.3%. The inhibition in vivo at 0.004 mg/kg in the experiment with Mus musculus [2] was found to be 68.8%.
Take `Cc1ccc(C(=O)NN2CC=CCC2)cc1C`: the Change is reported as 62.8% with Rattus norvegicus [1] and 92.3% in the experiment on Rattus norvegicus [3]. Also, the inhibition in vivo at 0.004 mg/kg with Mus musculus [2] was 60.8%.
Turning to `O=C(NN1CC=CCC1)c1ccc(F)cc1`, the Change stood at 154% in the experiment on Rattus norvegicus [1] and 124% with Rattus norvegicus [3]. Besides, the inhibition in vivo at 0.004 mg/kg in the experiment on Mus musculus [2] is 55.2%.
Turning to `COc1ccccc1C(=O)NN1CC=CCC1`, the Change with Rattus norvegicus [1] was 6.3%; in the experiment on Rattus norvegicus [3] it was 5.8%. In the experiment on Mus musculus [2], this compound gave an inhibition in vivo at 0.004 mg/kg of 69.6%.
Take `O=C(NN1CC=CCC1)c1ccc([N+](=O)[O-])cc1`: the inhibition in vivo at 0.004 mg/kg in the experiment with Mus musculus [7] was found to be 51%. Moreover, the Change in the experiment on Rattus norvegicus [8] is 92.6%; with Rattus norvegicus [9], 140.6%.
Take `COc1ccc(C(=O)NN2CC=CCC2)cc1`: the values for the Change with Rattus norvegicus [1] and in the experiment on Rattus norvegicus [3] were 26% and 69%, respectively. The compound also returned an inhibition in vivo at 0.004 mg/kg in the experiment on Mus musculus [2] of 57.6%.
In the case of `Cc1ccc(C(=O)NN2CC=CCC2)cc1`, the Change was 41% in the experiment with Rattus norvegicus [1] and 73% in the experiment with Rattus norvegicus [3]. Moreover, the inhibition in vivo at 0.004 mg/kg in the experiment with Mus musculus [2] was found to be 48%.
On to `CN1CC[C@]23c4c5ccc(O)c4O[C@H]2[C@@H](O)C=C[C@H]3[C@H]1C5`, for which the inhibition in vivo at 0.038 mg/kg in the experiment on Mus musculus [10] turned out to be 50%. Besides, in the experiment on Mus musculus [11], the inhibition in vivo at 3.1 mg/kg was determined as 50%.
Turning to `O=C(NN1CC=CCC1)c1ccc(Cl)c(Cl)c1`, the Change with Rattus norvegicus [1] came to 59%; with Rattus norvegicus [3], 50%. Besides, in the experiment on Mus musculus [2], the inhibition in vivo at 0.004 mg/kg is 48.8%.
For `CC(C)(C)c1ccc(C(=O)NN2CC=CCC2)cc1`, the Change in the experiment on Rattus norvegicus [1] was 4.7%; with Rattus norvegicus [3], 1.8%. In the experiment with Mus musculus [2], this compound yielded an inhibition in vivo at 0.004 mg/kg of 48.8%.
`O=C(NN1CC=CCC1)c1ccccc1C(F)(F)F`: the results for the Change in the experiment with Rattus norvegicus [1] and in the experiment on Rattus norvegicus [3] were 19.6% and 1.2%, respectively. Further, the inhibition in vivo at 0.004 mg/kg in the experiment with Mus musculus [2] stood at 64%.
For the compound `O=C(NN1CC=CCC1)c1cccc(C(F)(F)F)c1`, the results for the Change in the experiment on Rattus norvegicus [1] and in the experiment with Rattus norvegicus [3] were 102% and 114.8%, respectively. Further, the inhibition in vivo at 0.004 mg/kg in the experiment on Mus musculus [2] worked out at 54.4%.
On to `Cc1cccc(C(=O)NN2CC=CCC2)c1`, for which the Change in the experiment on Rattus norvegicus [1] amounted to 108.5%; in the experiment with Rattus norvegicus [6], 50%; in the experiment with Rattus norvegicus [12], 50%; in the experiment with Rattus norvegicus [3], 117.2%. In addition, the inhibition in vivo at 0.004 mg/kg with Mus musculus [2] came to 56%.
As for `O=C(NN1CC=CCC1)c1cccc(F)c1`, the Change came out at 137.8% in the experiment with Rattus norvegicus [1] and 167.3% with Rattus norvegicus [3]. Further, the inhibition in vivo at 0.004 mg/kg in the experiment with Mus musculus [2] worked out at 65.6%.
`CC(=O)Oc1ccccc1C(=O)O` [ASPIRIN] came in with an inhibition in vivo at 50 mg/kg in the experiment with Mus musculus [13] of 50%.
`CCCNC(=O)NS(=O)(=O)c1ccc(Cl)cc1` [CHLORPROPAMIDE]: the Change with Rattus norvegicus [4] is -42%; in the experiment on Rattus norvegicus [5], -38%.
On to `COc1ccc2c(c1)c(CC(=O)O)c(C)n2C(=O)c1ccc(Cl)cc1` [INDOMETHACIN], for which the figures for the inhibition in vivo at 12 mg/kg in the experiment on Rattus norvegicus [14] and in the experiment with Rattus norvegicus [15] were 83% and 17%, respectively.
Compound `CCC(=O)O[C@](Cc1ccccc1)(c1ccccc1)[C@H](C)CN(C)C` [PROPOXYPHENE] had an inhibition in vivo at 0.004 mg/kg with Mus musculus [2] of 50%.
